What was measured:
[1] = target: Sodium-dependent dopamine transporter (Homo sapiens) (UniProt Q01959); assay: Displacement of [3H]GBR12935 from human DAT at 1 uM after 120 mins by scintillation counting method relative to control
In short: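 DAT-enriched human membranes (5 µg), 2 nM [3H]GBR12935 in 50 mM Tris-HCl/100 mM NaCl pH 7.4, 0.1% DMSO, 120 min at 4 °C; 10 µM GBR12909 for nonspecific binding. Compound at 1 µM; displacement measured after filtration.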

[2] = target: CYP2D6 (Homo sapiens, UniProt P10635); assay: Inhibition of recombinant human CYP2D6 at 1 uM by fluorescence probe substrate-based flurometric analysis; type: ADME
[3] = Drug metabolism in human liver microsomes at 1 uM incubated for 1 hr in presence of NADPH by UPLC-MS analysis; type: ADME, Microsome; details: read-out: Drug metabolism
In short: (§1)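 Liver microsomes, compound 1 µM, 37 °C for 1 h in 50 mM Na/K phosphate pH 7.4, 3 mM MgCl2, NADPH-regenerating system, CYP 0.3 nmol/mL. Aliquots at 0, 10, 20, 40, 60 min quenched with cold acetonitrile, supernatants by UPLC-MS/MS; % parent remaining at end reported. Terfenadine as positive control.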

[4] = Drug metabolism in mouse liver microsomes at 1 uM incubated for 1 hr in presence of NADPH by UPLC-MS analysis; type: ADME, Microsome; details: read-out: Drug metabolism; in short: as §1
[5] = tested on: HepG2; assay: Cytotoxicity against human HepG2 assessed as reduction in cell viability at 1 to 100 uM after 20 hrs by neutral red uptake assay; type: cell-based; details: hepg2, 20 h
In short: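 HepG2 seeded 3 x 10^4/well, 24 h, then 20 h serum-free exposure at 1, 10 or 100 µM. Neutral red 50 µg/mL for 3 h, washed, dye extracted with 50% ethanol/1% acetic acid, OD 550 nm. IC50 assigned as lowest concentration reaching ≥50% cytotoxicity against untreated cells; n = 4 (duplicate, two assays).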

[6] = target: 5-hydroxytryptamine receptor 2B (Homo sapiens) (UniProt P41595); assay: Displacement of [3H]-LSD from recombinant human 5HT2B receptor at 1 uM after 30 mins by scintillation counting method relative to control
In short: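 Human 5-HT2B-enriched membranes (5 µg), 1 nM [3H]LSD in 50 mM Tris-HCl, 4 mM CaCl2, 1% ascorbic acid, pH 7.4, 0.1% DMSO; 30 min, 37 °C; 50 µM 5-HT for nonspecific binding. Single 1 µM compound concentration; displacement after filtration.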

[7] = target: Alpha-1A adrenergic receptor (Homo sapiens) (UniProt P35348); assay: Displacement of [3H]prazosin from human adrenergic alpha1A receptor at 1 uM after 90 mins by scintillation counting method relative to control
In short: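 α1A adrenoceptor-enriched human membranes (10 µg), 0.2 nM [3H]prazosin in 50 mM HEPES, 5 mM MgCl2, 1 mM CaCl2, 0.2% BSA, pH 7.4; 90 min at 25 °C; 1 µM prazosin for nonspecific binding. Compound tested at 1 µM; bound ligand collected by filtration.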

[8] = target: Mu-type opioid receptor (Homo sapiens, UniProt P35372); assay: Displacement of [3H]DAMGO from human MOR expressed in CHO-K1 cells membranes after 60 mins by micro beta scintillation counting method; type: cell membranes
In short: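 Human MOR in CHO-K1 membranes (20 µg) with 1 nM [3H]DAMGO in 50 mM Tris-HCl, 5 mM MgCl2, pH 7.4, 27 °C for 60 min. Test compound at five concentrations; 10 µM naloxone defines nonspecific binding. Filtered, washed thrice with ice-cold 10 mM Tris-HCl, counted by liquid scintillation.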

[9] = target: Voltage-gated inwardly rectifying potassium channel KCNH2 (Homo sapiens, UniProt Q12809); assay: Inhibition of human ERG expressed in CHO cells at -80 mV holding potential by automated patch clamp electrophysiology assay; type: cell-based
Sequence of Voltage-gated inwardly rectifying potassium channel KCNH2 (Q12809 whole entry): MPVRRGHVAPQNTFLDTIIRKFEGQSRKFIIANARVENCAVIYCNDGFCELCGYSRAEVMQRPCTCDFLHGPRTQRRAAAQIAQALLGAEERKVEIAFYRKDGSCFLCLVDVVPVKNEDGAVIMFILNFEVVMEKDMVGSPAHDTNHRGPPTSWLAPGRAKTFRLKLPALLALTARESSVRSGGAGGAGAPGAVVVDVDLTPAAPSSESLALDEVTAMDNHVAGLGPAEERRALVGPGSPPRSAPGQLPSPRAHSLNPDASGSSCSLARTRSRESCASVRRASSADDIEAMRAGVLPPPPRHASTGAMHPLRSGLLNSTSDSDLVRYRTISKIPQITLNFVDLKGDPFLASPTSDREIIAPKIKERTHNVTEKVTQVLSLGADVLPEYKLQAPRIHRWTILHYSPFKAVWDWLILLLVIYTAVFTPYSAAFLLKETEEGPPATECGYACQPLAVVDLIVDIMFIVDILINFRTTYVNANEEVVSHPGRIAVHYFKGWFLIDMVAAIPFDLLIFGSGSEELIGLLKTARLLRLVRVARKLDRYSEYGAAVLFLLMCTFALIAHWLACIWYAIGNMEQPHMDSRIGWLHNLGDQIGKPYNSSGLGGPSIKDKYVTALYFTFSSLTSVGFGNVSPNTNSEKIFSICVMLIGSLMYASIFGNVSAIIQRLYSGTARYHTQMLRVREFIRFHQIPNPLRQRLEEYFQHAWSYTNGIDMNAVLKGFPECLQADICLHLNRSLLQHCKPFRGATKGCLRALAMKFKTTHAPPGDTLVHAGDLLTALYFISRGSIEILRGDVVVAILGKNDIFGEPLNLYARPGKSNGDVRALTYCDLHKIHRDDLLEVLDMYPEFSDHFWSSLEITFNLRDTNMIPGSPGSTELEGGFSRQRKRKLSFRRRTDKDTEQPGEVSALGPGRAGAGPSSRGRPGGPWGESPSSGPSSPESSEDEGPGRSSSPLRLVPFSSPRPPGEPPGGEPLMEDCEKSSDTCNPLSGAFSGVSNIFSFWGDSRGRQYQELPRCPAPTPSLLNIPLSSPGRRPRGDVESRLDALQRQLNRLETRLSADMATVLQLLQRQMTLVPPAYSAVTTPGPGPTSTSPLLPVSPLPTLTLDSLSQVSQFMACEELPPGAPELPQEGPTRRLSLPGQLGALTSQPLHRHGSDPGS

Sequence of 5-hydroxytryptamine receptor 2B (Homo sapiens) (P41595 whole entry): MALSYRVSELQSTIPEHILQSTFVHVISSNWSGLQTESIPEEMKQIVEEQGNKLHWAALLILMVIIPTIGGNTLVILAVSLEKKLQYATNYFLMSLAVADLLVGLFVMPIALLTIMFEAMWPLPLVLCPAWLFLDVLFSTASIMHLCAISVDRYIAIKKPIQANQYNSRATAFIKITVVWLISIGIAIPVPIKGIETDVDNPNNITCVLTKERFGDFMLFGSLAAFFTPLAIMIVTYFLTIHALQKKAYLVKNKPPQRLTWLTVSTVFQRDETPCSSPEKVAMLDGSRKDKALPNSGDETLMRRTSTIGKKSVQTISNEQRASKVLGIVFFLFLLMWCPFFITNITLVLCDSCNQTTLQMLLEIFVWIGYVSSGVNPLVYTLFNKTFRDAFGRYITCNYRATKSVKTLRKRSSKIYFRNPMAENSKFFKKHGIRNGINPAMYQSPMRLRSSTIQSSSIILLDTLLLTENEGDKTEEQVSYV
Sequence of Mu-type opioid receptor (P35372 whole entry): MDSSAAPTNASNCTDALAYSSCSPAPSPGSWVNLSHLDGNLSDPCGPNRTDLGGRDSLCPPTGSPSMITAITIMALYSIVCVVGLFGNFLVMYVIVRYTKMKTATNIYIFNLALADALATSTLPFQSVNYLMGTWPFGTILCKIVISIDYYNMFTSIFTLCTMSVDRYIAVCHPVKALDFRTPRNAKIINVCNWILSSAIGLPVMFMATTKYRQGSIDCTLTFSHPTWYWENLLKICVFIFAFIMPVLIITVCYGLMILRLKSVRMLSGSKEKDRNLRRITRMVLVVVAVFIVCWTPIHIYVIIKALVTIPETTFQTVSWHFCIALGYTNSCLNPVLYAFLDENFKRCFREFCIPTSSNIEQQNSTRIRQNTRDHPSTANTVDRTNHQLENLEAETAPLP
Sequence of Sodium-dependent dopamine transporter (Homo sapiens) (Q01959 whole entry): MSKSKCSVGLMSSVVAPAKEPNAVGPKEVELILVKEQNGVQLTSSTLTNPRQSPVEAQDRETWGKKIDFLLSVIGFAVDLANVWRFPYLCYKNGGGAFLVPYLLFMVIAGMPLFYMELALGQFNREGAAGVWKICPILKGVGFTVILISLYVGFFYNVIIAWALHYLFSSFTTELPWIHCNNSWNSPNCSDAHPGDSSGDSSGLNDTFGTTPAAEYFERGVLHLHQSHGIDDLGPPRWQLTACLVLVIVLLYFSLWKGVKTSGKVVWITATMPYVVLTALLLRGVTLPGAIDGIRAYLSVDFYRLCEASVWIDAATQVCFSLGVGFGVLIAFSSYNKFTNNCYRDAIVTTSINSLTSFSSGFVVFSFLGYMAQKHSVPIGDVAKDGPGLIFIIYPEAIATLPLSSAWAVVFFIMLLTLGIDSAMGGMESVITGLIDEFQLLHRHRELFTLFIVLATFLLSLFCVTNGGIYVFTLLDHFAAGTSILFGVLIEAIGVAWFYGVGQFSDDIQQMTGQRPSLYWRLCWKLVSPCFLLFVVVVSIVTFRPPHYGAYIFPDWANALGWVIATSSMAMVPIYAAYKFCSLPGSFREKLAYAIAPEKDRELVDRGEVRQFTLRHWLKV
Sequence of Alpha-1A adrenergic receptor (Homo sapiens) (P35348 whole entry): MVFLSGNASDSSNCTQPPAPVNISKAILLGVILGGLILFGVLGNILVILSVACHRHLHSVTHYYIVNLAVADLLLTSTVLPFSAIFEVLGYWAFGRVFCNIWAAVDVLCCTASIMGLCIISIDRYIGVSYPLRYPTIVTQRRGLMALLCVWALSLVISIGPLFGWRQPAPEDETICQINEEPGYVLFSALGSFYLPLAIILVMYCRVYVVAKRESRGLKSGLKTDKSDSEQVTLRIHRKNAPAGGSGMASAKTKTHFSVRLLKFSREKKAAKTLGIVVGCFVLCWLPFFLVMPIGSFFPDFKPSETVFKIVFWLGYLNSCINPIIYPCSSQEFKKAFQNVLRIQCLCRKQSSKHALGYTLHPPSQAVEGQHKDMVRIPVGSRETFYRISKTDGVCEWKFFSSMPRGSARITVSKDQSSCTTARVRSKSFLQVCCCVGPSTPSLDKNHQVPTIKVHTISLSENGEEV
Sequence of CYP2D6 (P10635 whole entry): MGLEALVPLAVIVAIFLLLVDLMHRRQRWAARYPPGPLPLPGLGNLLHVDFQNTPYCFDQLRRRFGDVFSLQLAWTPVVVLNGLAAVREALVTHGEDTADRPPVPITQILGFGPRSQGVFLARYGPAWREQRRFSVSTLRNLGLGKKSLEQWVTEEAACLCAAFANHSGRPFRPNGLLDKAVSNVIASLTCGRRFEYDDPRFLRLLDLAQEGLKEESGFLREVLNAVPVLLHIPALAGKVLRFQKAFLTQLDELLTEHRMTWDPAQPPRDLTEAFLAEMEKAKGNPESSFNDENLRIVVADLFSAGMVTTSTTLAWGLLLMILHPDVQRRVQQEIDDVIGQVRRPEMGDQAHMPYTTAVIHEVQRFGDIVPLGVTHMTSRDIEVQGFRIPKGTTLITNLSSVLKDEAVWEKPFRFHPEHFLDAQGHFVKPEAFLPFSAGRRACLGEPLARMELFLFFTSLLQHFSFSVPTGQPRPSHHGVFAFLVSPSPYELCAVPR

Q: What does the source list for `COc1ccc2c(c1)CCN(CCC(F)Cc1ccccc1)CC2` (centres undefined)?
A: inhibition [1]: < 50%; inhibition at 1 µM [2]: 55%; metabolised at 1 h, 1 µM [3]: 100%; metabolised at 1 h, 1 µM [4]: 100%; Activity [5]: Toxic; inhibition [6]: < 50%; inhibition [7]: < 50%; Ki [8]: > 1000 nM; IC50 [9]: 553 nM

Reference: ChEMBL document CHEMBL4393719, “Tetrahydro-3-benzazepines with fluorinated side chains as NMDA and σ1 receptor antagonists: Synthesis, receptor affinity, selectivity and antiallodynic activity” (Eur J Med Chem, 2019)
